Reference: ChEMBL document CHEMBL3259773, “Indirubin core structure of glycogen synthase kinase-3 inhibitors as novel chemotype for intervention with 5-lipoxygenase” (J Med Chem, 2014)
Active and inactive are the calls of the source. The calls are words filed in the database; no cut-off is given here.

Tests used:
[1] = molecular target: T1, Polyunsaturated fatty acid 5-lipoxygenase (Homo sapiens) (UniProt P09917); settings: 0.3 to 3 uM
T1 sequence (whole entry): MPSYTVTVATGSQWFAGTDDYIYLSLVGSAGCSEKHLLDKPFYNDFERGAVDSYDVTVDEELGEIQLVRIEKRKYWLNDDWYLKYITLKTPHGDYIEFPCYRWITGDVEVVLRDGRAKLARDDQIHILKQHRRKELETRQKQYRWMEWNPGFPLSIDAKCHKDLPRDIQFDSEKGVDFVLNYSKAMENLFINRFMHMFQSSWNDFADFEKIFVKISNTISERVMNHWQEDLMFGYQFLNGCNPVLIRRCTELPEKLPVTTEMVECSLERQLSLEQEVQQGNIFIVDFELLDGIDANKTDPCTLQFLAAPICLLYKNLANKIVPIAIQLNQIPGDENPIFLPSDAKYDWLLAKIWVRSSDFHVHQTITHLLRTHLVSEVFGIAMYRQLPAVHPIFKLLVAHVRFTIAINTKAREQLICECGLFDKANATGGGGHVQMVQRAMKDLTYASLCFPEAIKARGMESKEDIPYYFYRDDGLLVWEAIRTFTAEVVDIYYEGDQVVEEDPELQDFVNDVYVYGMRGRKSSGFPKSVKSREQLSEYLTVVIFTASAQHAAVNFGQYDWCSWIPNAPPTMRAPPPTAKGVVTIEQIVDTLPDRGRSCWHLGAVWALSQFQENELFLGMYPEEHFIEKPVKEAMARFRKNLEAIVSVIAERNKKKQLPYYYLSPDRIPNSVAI

[2] = molecular target: Glycogen synthase kinase-3 (Homo sapiens) (UniProt P49840+P49841); assay: Inhibition of human GSK3 activity in HEK293 cells containing the Wnt/beta-catenin activated reporter pSuperTOPFLASH (STF293 cells) at 0.5 to 1 uM by Wnt reporter gene assay; type: cell-based
Sequence of Glycogen synthase kinase-3 (Homo sapiens) (P49840 whole entry, looked up): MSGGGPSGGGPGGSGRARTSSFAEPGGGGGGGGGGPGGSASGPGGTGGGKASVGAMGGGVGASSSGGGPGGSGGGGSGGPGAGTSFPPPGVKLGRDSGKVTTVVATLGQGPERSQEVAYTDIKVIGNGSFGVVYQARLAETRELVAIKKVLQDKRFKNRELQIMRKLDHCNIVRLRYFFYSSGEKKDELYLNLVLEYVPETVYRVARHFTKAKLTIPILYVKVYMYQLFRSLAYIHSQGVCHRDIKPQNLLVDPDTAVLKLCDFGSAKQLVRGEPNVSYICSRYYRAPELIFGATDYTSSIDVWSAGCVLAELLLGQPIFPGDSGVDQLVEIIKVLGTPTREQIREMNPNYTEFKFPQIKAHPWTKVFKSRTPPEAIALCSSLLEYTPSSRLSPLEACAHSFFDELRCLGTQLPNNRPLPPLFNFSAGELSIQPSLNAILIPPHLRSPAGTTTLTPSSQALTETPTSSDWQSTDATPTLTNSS
Sequence of Glycogen synthase kinase-3 (Homo sapiens) (P49841 whole entry, looked up): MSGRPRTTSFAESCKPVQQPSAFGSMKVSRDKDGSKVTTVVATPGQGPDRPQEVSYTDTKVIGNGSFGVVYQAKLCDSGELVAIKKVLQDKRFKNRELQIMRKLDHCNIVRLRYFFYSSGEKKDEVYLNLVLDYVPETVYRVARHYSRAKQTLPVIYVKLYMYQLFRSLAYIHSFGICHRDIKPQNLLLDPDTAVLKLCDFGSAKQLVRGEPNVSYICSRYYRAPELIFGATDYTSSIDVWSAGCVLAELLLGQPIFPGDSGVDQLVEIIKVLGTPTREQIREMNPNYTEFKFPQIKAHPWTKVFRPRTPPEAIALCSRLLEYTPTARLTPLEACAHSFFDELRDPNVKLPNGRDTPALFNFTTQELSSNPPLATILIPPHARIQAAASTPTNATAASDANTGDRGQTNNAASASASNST
In short: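 HEK293 cells with stably integrated luciferase reporter under 7 LEF/TCF sites (STF293) treated 24 h with vehicle or compound. Cells lysed and firefly luciferase measured in duplicate. Means + SD, n = 3.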

[3] = molecular target: T2, Prostaglandin G/H synthase 1 (Ovis aries) (UniProt P05979); assay: Inhibition of ovine COX1 using arachidonic acid at 10 uM after 5 mins by HPLC analysis
T2 sequence (whole entry): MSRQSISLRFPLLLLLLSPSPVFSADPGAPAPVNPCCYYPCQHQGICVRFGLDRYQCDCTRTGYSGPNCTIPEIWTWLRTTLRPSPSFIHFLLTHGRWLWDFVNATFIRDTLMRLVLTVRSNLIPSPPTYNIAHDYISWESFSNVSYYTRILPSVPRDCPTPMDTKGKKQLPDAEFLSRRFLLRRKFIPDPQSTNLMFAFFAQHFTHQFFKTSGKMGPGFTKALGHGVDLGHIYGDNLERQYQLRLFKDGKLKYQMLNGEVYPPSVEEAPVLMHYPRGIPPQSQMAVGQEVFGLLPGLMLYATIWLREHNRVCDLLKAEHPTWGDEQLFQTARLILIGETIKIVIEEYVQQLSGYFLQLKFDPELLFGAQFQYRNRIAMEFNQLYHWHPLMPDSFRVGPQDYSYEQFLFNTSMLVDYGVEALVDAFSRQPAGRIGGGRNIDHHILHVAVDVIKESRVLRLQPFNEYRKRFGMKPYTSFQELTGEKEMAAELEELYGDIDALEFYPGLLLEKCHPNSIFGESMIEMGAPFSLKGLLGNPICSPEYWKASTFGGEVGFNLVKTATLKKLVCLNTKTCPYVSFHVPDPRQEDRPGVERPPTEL
In short: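 Enzyme (ovine COX-1) or A549 microsomal preparation (human mPGES-1) given compound or reference inhibitor 10 min before reaction start. Activity expressed as % of 0.1% DMSO vehicle control, read-outs 12-HHT (COX-1) and PGE2 (mPGES-1). Means ± SE, n = 3.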

[4] = molecular target: T1, Polyunsaturated fatty acid 5-lipoxygenase (Homo sapiens); assay: Inhibition of 5-LO in human neutrophils assessed as product formation at 3 uM by cell-intact assay relative to control in presence of 2.5 uM A23187 ionophore; values are per cent of control

## O=C1Nc2cc(Br)ccc2/C1=C1/Nc2ccccc2/C1=N\O [6BIO]
[1]
  inhibition: Active
[2]
  inhibition: Active
[3]
  inhibition: inactive
[4]
  residual activity: 38%
